Assays:
[1] = molecular target: Ionotropic glutamate receptor NMDA 1/2D (Rattus norvegicus, UniProt P35439+Q62645); test: Activity at rat recombinant GluN1/GluN2D receptor assessed as potentiation of glycine/glutamate-induced activation by two-electrode voltage clamp technique; format: protein-complex assay
[2] = molecular target: 5-hydroxytryptamine receptor 1B (Homo sapiens) (UniProt P28222); test: Inhibition of serotonin 5-HT1B receptor (unknown origin) at 5 uM by psychoactive drug screening programme assay
Outline: (§1)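 Radioligand binding screen run by PDSP. Displacement of ligand binding was measured with test compound at 5 µM, n=4 per target.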

[3] = molecular target: Glutamate receptor ionotropic, kainate 2 (Rattus norvegicus) (UniProt P42260); test: Activity at rat recombinant GluK2 receptor expressed in Xenopus oocytes assessed as effect on glutamate-induced response at 3 uM by two-electrode voltage clamp technique relative to control; format: cell-based; details: Oocyte
Outline: (§2)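 Two-electrode voltage clamp of Xenopus oocytes injected with 1–5 ng cRNA and kept in Barth's solution at 15°C for 2–5 days. Oocytes were perfused with 90 mM NaCl, 1.0 KCl, 0.5 BaCl2, 0.005 EDTA, 10 HEPES, pH 7.4, 23°C, and held at -40 mV. Compound was co-applied at 3 µM with agonist from 20 mM DMSO stocks, final DMSO 0.05–0.5%.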

Oocyte = test: Activity at mouse recombinant alpha1beta1gammadelta nAChR expressed in Xenopus oocytes assessed as effect on acetylcholine-induced activation at 3 uM by two-electrode voltage clamp technique relative to control; format: cell-based; outline: as §2
[4] = molecular target: Delta-type opioid receptor (Homo sapiens) (UniProt P41143); test: Inhibition of delta opioid receptor (unknown origin) at 5 uM by psychoactive drug screening programme assay; outline: as §1
Sequence of Delta-type opioid receptor (Homo sapiens) (P41143 whole entry): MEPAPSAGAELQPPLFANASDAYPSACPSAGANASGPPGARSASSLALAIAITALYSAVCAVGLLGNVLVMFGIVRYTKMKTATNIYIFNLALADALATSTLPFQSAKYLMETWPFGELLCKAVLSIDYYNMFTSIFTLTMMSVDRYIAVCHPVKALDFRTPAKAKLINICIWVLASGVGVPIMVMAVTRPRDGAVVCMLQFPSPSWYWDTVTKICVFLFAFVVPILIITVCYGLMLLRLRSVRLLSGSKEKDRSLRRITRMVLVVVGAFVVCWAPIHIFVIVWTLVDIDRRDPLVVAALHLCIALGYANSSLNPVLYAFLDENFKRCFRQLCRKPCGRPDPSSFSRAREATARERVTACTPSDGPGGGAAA

[5] = molecular target: Glutamate NMDA receptor; Grin1/Grin2c (Rattus norvegicus, UniProt P35439+Q00961); test: Activity at rat recombinant GluN1/GluN2C receptor assessed as potentiation of glycine/glutamate-induced activation by two-electrode voltage clamp technique; format: protein-complex assay
[6] = molecular target: 5-hydroxytryptamine receptor 6 (Homo sapiens) (UniProt P50406); test: Inhibition of serotonin 5-HT6 receptor (unknown origin) at 5 uM by psychoactive drug screening programme assay
Sequence of 5-hydroxytryptamine receptor 6 (Homo sapiens) (P50406 whole entry): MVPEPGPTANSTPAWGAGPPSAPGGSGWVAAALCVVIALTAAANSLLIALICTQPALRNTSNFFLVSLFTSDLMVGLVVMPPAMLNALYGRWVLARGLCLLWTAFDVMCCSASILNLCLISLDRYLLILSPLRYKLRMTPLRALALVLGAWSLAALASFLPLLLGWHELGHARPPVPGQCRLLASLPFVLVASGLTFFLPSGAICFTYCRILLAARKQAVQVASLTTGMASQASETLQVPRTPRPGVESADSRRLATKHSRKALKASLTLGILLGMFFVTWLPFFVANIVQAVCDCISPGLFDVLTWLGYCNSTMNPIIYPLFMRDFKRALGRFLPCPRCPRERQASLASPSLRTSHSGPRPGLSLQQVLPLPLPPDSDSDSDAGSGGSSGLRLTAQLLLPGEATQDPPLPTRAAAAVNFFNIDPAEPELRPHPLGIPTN

[7] = molecular target: P2X purinoceptor 2 (Rattus norvegicus) (UniProt P49653); test: Activity at rat recombinant purinergic P2X2 receptor expressed in Xenopus oocytes assessed as effect on ATP-induced activation at 3 uM by two-electrode voltage clamp technique relative to control; format: cell-based; details: Oocyte; outline: as §2
Sequence of P2X purinoceptor 2 (Rattus norvegicus) (P49653 whole entry): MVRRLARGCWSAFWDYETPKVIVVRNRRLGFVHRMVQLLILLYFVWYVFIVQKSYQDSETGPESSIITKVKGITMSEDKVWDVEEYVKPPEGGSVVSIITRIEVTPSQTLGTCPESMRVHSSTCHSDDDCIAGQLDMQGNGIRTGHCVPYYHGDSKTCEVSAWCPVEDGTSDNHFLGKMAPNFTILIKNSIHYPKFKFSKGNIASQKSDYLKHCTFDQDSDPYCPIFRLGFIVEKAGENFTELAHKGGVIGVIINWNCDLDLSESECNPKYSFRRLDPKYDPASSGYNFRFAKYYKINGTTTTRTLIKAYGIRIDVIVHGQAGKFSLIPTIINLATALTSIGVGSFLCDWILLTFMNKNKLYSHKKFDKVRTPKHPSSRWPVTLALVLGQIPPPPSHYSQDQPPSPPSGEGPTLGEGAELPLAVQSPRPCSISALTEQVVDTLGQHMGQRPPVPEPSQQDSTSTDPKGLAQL

[8] = molecular target: Alpha-1B adrenergic receptor (Homo sapiens) (UniProt P35368); test: Inhibition of adrenergic alpha1B receptor (unknown origin) at 5 uM by psychoactive drug screening programme assay; outline: as §1
Sequence of Alpha-1B adrenergic receptor (Homo sapiens) (P35368 whole entry): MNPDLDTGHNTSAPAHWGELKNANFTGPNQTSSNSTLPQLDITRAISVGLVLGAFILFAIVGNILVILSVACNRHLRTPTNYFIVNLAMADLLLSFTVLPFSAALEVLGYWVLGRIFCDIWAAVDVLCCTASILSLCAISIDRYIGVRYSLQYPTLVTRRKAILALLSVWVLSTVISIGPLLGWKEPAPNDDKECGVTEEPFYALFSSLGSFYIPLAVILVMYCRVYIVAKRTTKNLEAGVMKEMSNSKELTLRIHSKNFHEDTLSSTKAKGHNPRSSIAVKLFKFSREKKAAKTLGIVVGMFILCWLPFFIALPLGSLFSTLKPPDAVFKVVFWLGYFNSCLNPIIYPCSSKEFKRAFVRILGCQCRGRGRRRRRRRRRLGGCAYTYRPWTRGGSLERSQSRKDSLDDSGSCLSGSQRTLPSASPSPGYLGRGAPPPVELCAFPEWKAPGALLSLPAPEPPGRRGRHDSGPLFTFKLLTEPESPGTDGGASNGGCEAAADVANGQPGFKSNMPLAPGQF

[9] = molecular target: Muscarinic acetylcholine receptor M3 (Homo sapiens) (UniProt P20309); test: Inhibition of M3 receptor (unknown origin) at 5 uM by psychoactive drug screening programme assay; outline: as §1
[10] = molecular target: Alpha-1A adrenergic receptor (Homo sapiens) (UniProt P35348); test: Inhibition of adrenergic alpha1A receptor (unknown origin) at 5 uM by psychoactive drug screening programme assay; outline: as §1
[11] = molecular target: Ionotropic glutamate receptor kainate 2/5 (Rattus norvegicus) (UniProt P42260+Q63273); test: Activity at rat recombinant GluK2/GluK5 receptor expressed in Xenopus oocytes assessed as effect on glutamate-induced response at 3 uM by two-electrode voltage clamp technique relative to control; format: cell-based; details: Oocyte; outline: as §2
[12] = molecular target: P2X purinoceptor 2 (Homo sapiens) (UniProt Q9UBL9); test: Activity at human recombinant purinergic P2X2 receptor expressed in Xenopus oocytes assessed as effect on ATP-induced activation at 3 uM by two-electrode voltage clamp technique relative to control; format: cell-based; details: Oocyte; outline: as §2
Sequence of P2X purinoceptor 2 (Homo sapiens) (Q9UBL9 whole entry): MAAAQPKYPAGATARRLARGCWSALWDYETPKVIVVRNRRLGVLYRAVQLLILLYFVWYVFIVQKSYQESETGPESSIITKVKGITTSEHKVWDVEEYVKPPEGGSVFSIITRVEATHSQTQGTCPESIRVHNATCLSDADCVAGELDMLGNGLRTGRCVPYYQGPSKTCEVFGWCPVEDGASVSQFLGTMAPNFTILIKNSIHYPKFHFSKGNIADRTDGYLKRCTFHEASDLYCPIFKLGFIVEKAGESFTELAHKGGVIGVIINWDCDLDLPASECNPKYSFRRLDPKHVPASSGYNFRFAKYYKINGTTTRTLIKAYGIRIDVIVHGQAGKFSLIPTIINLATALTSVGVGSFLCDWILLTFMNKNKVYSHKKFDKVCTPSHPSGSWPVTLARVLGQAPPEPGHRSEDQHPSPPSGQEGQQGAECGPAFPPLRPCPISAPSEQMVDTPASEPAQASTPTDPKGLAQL

[13] = molecular target: Histamine H3 receptor (Homo sapiens) (UniProt Q9Y5N1); test: Inhibition of H3 histamine receptor (unknown origin) at 5 uM by psychoactive drug screening programme assay; outline: as §1
[14] = molecular target: Glutamate receptor ionotropic, kainate 1 (Rattus norvegicus) (UniProt P22756); test: Activity at rat recombinant GluK1 receptor expressed in Xenopus oocytes assessed as effect on glutamate-induced response at 3 uM by two-electrode voltage clamp technique relative to control; format: cell-based; details: Oocyte; outline: as §2
Sequence of Glutamate receptor ionotropic, kainate 1 (Rattus norvegicus) (P22756 whole entry): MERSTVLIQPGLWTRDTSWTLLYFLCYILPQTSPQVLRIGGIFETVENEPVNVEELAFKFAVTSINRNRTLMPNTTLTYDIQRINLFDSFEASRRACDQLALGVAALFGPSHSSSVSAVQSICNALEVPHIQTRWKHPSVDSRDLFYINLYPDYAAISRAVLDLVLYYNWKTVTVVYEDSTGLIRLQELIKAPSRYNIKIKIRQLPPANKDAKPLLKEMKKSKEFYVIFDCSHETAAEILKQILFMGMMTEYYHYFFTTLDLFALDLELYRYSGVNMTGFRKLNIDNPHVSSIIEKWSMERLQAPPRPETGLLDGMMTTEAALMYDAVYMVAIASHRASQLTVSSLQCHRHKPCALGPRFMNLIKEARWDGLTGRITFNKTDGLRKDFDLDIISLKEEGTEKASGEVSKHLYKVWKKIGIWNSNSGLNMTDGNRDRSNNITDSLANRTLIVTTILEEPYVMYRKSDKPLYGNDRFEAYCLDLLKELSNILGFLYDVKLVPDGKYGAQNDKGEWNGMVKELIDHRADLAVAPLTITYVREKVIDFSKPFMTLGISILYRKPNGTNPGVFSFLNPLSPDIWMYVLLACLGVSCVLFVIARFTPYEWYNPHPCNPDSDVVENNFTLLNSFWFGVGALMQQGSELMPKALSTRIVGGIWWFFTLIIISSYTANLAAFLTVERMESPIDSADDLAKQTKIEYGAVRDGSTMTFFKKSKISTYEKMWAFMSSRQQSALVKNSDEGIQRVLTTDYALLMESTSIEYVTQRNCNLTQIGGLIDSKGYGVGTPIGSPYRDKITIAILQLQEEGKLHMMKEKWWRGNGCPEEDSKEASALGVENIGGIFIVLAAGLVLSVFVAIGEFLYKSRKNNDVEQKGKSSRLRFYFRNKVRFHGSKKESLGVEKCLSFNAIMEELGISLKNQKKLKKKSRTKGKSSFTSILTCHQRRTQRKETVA

[15] = molecular target: Glutamate receptor 3 (Rattus norvegicus) (UniProt P19492); test: Activity at rat recombinant GluA3 receptor expressed in Xenopus oocytes assessed as effect on glutamate-induced response at 3 uM by two-electrode voltage clamp technique relative to control; format: cell-based; details: Oocyte; outline: as §2
[16] = molecular target: 5-hydroxytryptamine receptor 7 (Homo sapiens) (UniProt P34969); test: Inhibition of serotonin 5-HT7 receptor (unknown origin) at 5 uM by psychoactive drug screening programme assay
Sequence of 5-hydroxytryptamine receptor 7 (Homo sapiens) (P34969 whole entry): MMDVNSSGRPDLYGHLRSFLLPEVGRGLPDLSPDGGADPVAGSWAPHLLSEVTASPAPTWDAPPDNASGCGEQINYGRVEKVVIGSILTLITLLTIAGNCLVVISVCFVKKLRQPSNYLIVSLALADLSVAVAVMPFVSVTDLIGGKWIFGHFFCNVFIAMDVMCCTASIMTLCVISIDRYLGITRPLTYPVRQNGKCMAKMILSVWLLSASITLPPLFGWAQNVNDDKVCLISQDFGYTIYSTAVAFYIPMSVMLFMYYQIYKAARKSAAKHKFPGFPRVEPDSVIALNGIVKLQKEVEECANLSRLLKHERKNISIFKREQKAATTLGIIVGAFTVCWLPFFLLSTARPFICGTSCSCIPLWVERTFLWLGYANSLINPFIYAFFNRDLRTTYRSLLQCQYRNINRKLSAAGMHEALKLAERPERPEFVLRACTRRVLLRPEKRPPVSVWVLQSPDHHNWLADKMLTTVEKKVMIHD

[17] = molecular target: 5-hydroxytryptamine receptor 5A (Homo sapiens) (UniProt P47898); test: Inhibition of serotonin 5-HT5A receptor (unknown origin) at 5 uM by psychoactive drug screening programme assay
Sequence of 5-hydroxytryptamine receptor 5A (Homo sapiens) (P47898 whole entry): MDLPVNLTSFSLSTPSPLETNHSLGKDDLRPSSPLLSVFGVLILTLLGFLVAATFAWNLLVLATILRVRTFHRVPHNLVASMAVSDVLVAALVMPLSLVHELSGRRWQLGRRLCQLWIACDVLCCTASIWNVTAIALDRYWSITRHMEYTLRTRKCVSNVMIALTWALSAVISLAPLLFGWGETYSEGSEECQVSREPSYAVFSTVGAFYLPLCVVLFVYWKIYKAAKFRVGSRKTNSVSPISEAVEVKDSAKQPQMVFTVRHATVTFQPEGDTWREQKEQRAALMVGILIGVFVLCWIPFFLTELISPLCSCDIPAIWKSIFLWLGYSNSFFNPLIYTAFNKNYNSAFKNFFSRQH

[18] = molecular target: Glutamate NMDA receptor; Grin1/Grin2c (Rattus norvegicus) (UniProt P35439+Q00961); test: Activity at rat recombinant GluN1/GluN2C receptor expressed in Xenopus oocytes assessesed as effect of glycine/glutamate-induced response at 3 uM by two-electrode voltage clamp technique relative to control; format: cell-based; details: Oocyte; outline: as §2
[19] = molecular target: Muscarinic acetylcholine receptor M1 (Homo sapiens) (UniProt P11229); test: Inhibition of M1 receptor (unknown origin) at 5 uM by psychoactive drug screening programme assay; outline: as §1
Sequence of Muscarinic acetylcholine receptor M1 (Homo sapiens) (P11229 whole entry): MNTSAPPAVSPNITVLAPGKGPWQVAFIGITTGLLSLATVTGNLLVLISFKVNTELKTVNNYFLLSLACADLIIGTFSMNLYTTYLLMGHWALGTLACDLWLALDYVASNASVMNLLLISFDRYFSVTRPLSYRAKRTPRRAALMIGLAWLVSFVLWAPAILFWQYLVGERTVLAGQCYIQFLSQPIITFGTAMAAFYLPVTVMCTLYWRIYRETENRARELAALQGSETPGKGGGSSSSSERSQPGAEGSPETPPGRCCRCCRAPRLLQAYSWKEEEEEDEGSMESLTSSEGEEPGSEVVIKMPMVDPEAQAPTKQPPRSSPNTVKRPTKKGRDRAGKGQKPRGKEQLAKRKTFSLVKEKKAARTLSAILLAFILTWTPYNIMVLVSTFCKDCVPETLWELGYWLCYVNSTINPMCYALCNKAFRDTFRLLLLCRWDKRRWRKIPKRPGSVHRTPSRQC

[20] = molecular target: 5-hydroxytryptamine receptor 2A (Homo sapiens) (UniProt P28223); test: Inhibition of serotonin 5-HT2A receptor (unknown origin) at 5 uM by psychoactive drug screening programme assay; outline: as §1
[21] = molecular target: Mu-type opioid receptor (Homo sapiens) (UniProt P35372); test: Inhibition of mu opioid receptor (unknown origin) at 5 uM by psychoactive drug screening programme assay; outline: as §1
[22] = molecular target: Glycine receptor subunit alpha-1 (Rattus norvegicus) (UniProt P07727); test: Activity at rat recombinant glycine alpha1 receptor expressed in Xenopus oocytes assessed as effect on glycine-induced activation at 3 uM by two-electrode voltage clamp technique relative to control; format: cell-based; details: Oocyte; outline: as §2
[23] = molecular target: Beta-3 adrenergic receptor (Homo sapiens) (UniProt P13945); test: Inhibition of adrenergic beta3 receptor (unknown origin) at 5 uM by psychoactive drug screening programme assay; outline: as §1
[24] = molecular target: Glutamate NMDA receptor; Grin1/Grin2b (Rattus norvegicus) (UniProt P35439+Q00960); test: Activity at rat recombinant GluN1/GluN2B receptor expressed in Xenopus oocytes assessed as effect of glycine/glutamate-induced response at 3 uM by two-electrode voltage clamp technique relative to control; format: cell-based; details: Oocyte; outline: as §2
Homo sapiens = species: Homo sapiens; test: Inhibition of sigma2 receptor (unknown origin) at 5 uM by psychoactive drug screening programme assay
[25] = molecular target: Sodium-dependent noradrenaline transporter (Homo sapiens) (UniProt P23975); test: Inhibition of norepinephrine transporter (unknown origin) at 5 uM by psychoactive drug screening programme assay; outline: as §1
[26] = molecular target: D(3) dopamine receptor (Homo sapiens) (UniProt P35462); test: Inhibition of dopamine D3 receptor (unknown origin) at 5 uM by psychoactive drug screening programme assay; outline: as §1
[27] = molecular target: D(2) dopamine receptor (Homo sapiens) (UniProt P14416); test: Inhibition of dopamine D2 receptor (unknown origin) at 5 uM by psychoactive drug screening programme assay; outline: as §1
Sequence of D(2) dopamine receptor (Homo sapiens) (P14416 whole entry): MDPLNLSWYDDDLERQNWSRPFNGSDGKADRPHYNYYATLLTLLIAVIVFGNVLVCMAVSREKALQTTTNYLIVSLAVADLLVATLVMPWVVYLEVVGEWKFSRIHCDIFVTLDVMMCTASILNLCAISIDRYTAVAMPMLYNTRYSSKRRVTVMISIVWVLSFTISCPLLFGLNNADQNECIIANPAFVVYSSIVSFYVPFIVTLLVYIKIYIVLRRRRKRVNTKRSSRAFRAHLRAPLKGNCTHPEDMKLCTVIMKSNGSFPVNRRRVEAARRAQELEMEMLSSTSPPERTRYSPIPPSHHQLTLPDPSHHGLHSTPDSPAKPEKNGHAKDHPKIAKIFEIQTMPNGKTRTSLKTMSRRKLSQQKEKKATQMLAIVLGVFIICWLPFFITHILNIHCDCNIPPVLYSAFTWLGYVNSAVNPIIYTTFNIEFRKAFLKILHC

[28] = molecular target: Sodium-dependent dopamine transporter (Homo sapiens) (UniProt Q01959); test: Inhibition of dopamine transporter (unknown origin) at 5 uM by psychoactive drug screening programme assay; outline: as §1

SMILES: COc1ccc(OCC2c3ccc(OCc4ccccc4)cc3CCN2C(=O)c2cccc(Br)c2)cc1 (stereo not given)
- EC50 [1]: 0.3 µM
- inhibition [2]: < 50%
- Activity [3]: 98%
- Activity (Oocyte): 105%
- inhibition [4]: < 50%
- EC50 [5]: 0.3 µM
- inhibition [6]: < 50%
- Activity [7]: 94%
- inhibition [8]: < 50%
- inhibition [9]: < 50%
- inhibition [10]: < 50%
- Activity [11]: 103%
- Activity [12]: 94%
- inhibition [13]: < 50%
- Activity [14]: 101%
- Activity [15]: 99%
- inhibition [16]: < 50%
- inhibition [17]: < 50%
- Activity [18]: 247%
- inhibition [19]: < 50%
- inhibition [20]: < 50%
- inhibition [21]: < 50%
- Activity [22]: 91%
- inhibition [23]: < 50%
- Activity [24]: 102%
- inhibition (Homo sapiens): < 50%
- inhibition [25]: < 50%
- inhibition [26]: < 50%
- inhibition [27]: < 50%
- inhibition [28]: < 50%

— ChEMBL document CHEMBL2396604, “Synthesis and structure activity relationship of tetrahydroisoquinoline-based potentiators of GluN2C and GluN2D containing N-methyl-D-aspartate receptors” (J Med Chem, 2013)
